The values below come from ChEMBL document CHEMBL1133621, “Synthesis, characterization, and cytotoxicity of trifunctional dinuclear platinum complexes: comparison of effects of geometry and polyfunctionality on biological activity” (J Med Chem, 2000).

Several values for one entry are separate records, joined by “and”; a condition that tells them apart may be missing. Identical values can stand only once.

Holding throughout (format): functional, cell-based
One assay has as its system HX62 cell line. The assay can be described thus: Cytotoxic activity in a panel of Human ovarian tumor HX/62 cell line after 96h of drug exposure. In short, it runs like this: (§1)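 SRB growth-inhibition assay. Cells were seeded at (3-8) × 10^3 per well and left to attach overnight. Platinum agents were added after serial dilution, in quadruplicate wells, with continuous 96 h exposure. Growth in treated and control wells was quantified by staining with 0.4% SRB dissolved in 1% acetic acid.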

Assay [1] relates to A2780. The assay can be described thus: Cytotoxic activity in a panel of Human ovarian tumor A2780/CDDP cell line after 96h of drug exposure. In short, it runs like this:
as §1

Another assay concerns SK-OV-3. The experiment in a line: Cytotoxic activity in a panel of Human ovarian tumor SKOV-3 cell line after 96h of drug exposure. In short, it runs like this:
as §1

In assay [2] the test system is CH1. The assay can be described thus: Cytotoxic activity in a panel of Human ovarian tumor CH1 cell line after 96h of drug exposure. In short, it runs like this:
as §1

In assay [3] the test system is CH1. The assay can be described thus: Cytotoxic activity in a panel of Human ovarian tumor CH1/CDDP cell line after 96h of drug exposure. In a few lines:
as §1

In assay [4] the test system is 41M. The experiment in a line: Cytotoxic activity in a panel of Human ovarian tumor 41M cell line after 96h of drug exposure. In a few lines: as §1
Assay [5] concerns 41M. The experiment in a line: Cytotoxic activity in a panel of Human ovarian tumor 41M/CDDP cell line after 96h of drug exposure. In a few lines:
as §1

Assay [6] relates to 41M. The assay can be described thus: RF(Resistant factor) is determined from the ratio of IC50 of 41M to the IC50 of CDDP cell lines.
In assay [7] the test system is CH1. The experiment in a line: RF(Resistant factor) is determined from the ratio of IC50 of CH1 to the IC50 of CDDP cell lines.
Assay [8] has as its system A2780. The experiment in a line: RF(Resistant factor) is determined from the ratio of IC50 of A2780 to the IC50 of CDDP cell lines.
Assay [9] deals with A2780. The assay can be described thus: Cytotoxic activity in a panel of Human ovarian tumor A2780 cell line after 96h of drug exposure. In short, it runs like this: as §1

For the substance CISPLATIN [listing 1 of 2 here], the IC50 in the assay on HX62 cell line was 25000 nM; in the assay on A2780 [1], 6200 nM; with SK-OV-3 it was 8000 nM; with CH1 [2], 180 nM; in the assay with CH1 [3], 1450 nM; with 41M [4] it was 540 nM. Also, in the assay on 41M [5], the midpoint of inhibition, the IC50, lay at 1700 nM.

As to CISPLATIN [listing 2 of 2 here], the RF was determined as 3.1 with 41M [6], 8 in the assay on CH1 [7] and 11.7 in the assay on A2780 [8].

In the case of “trans-[{PtCl(NH3)2}-mu-{NH2(CH2)6NH2}-cis-{PtCl2(NH3)}]Cl [listing 1 of 2 here]”, the IC50 in the assay with HX62 cell line was 24000 nM and 12500 nM; with A2780 [1], 890 nM and 340 nM; in the assay on SK-OV-3 it was 31000 nM and 17700 nM; in the assay with A2780 [9], 280 nM and 66 nM; in the assay on CH1 [2], 300 nM and 220 nM; in the assay on CH1 [3], 970 nM and 980 nM. In addition, the IC50 in the assay on 41M [4] was 2500 nM and 2400 nM; in the assay on 41M [5], 670 nM and 1300 nM.

Consider “trans-[{PtCl(NH3)2}-mu-{NH2(CH2)6NH2}-cis-{PtCl2(NH3)}]Cl [listing 2 of 2 here]”, for which the RF was 0.27 and 0.53 in the assay on 41M [6]; 3.2 and 4.4 with CH1 [7]; 3.2 and 5.2 with A2780 [8].

Consider “trans-[{PtCl(NH3)2}-mu-{NH2(CH2)6NH2}-trans-{PtCl(NH3)2}] [listing 1 of 2 here]”, for which the IC50 in the assay with HX62 cell line is 11000 nM and 14000 nM; in the assay on A2780 [1], 1200 nM and 4900 nM; with SK-OV-3, 15300 nM and 87000 nM; with A2780 [9] it was 66 nM and 250 nM; in the assay on 41M [4], 1900 nM and 7400 nM; in the assay with 41M [5], 410 nM and 1800 nM.

Consider “trans-[{PtCl(NH3)2}-mu-{NH2(CH2)6NH2}-trans-{PtCl(NH3)2}] [listing 2 of 2 here]”, for which the RF with 41M [6] is 0.21 and 0.24; in the assay with CH1 [7], 3.3 and 2; in the assay with A2780 [8], 18 and 19.6.

The term IC50 denotes the concentration needed to halve the response being measured. Lower therefore signals greater potency in that assay.
